In ChEMBL document CHEMBL1641521, “Design, synthesis and antimycobacterial activities of 1-methyl-2-alkenyl-4(1H)-quinolones” (Bioorg Med Chem, 2011) one finds MIC, viability and Selectivity Index data, which are given here for 25 compounds.

SMILES strings stand for the structures. Values after ≈ are worked out from the molar mass of the structure shown.

One data set relates to Mycolicibacterium phlei. Put plainly: Antimycobacterial activity against Mycobacterium phlei ATCC 19249 after 72 hrs by broth microtiter dilution method. Format: functional. Conditions: ATCC 19249, 72 h. An outline of the steps: (§1)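 Twofold serial dilution in cation-adjusted Mueller–Hinton broth, final 128–0.25 mg/L, compounds first dissolved in DMSO. Strains grown on Columbia blood agar with 7% defibrinated horse blood; inoculum 5 x 10^5 cfu/mL from 0.5 McFarland suspension in 0.9% NaCl. Three runs in duplicate.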

Data set [1] deals with Mycolicibacterium fortuitum. Briefly: Antimycobacterial activity against Mycobacterium fortuitum ATCC 6841 after 72 hrs by broth microtiter dilution method. Format: functional. Conditions: ATCC 6841, 72 h. An outline of the steps: as §1
Data set [2] can be described thus: Cytotoxicity against human MRC5 cells assessed as metabolic active cells at 100 uM after 72 hrs by XTT assay relative to control. The settings on record: read-out: Activity. Format: ADME, cell-based. An outline of the steps:
(§2)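 MRC-5 human diploid embryonic lung cells seeded at 5 × 10^4 cells/well, grown 24 h, then exposed 72 h at 37 °C, 5% CO2 to compound. Ethanol stocks were diluted with buffer or water; 0.1% ethanol served as solvent control. XTT added, 4 h further, absorbance 490 nm minus 655 nm reference. Viability given as % of solvent control; triplicate on two plates, n = 6, mean ± SEM.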
(In general: Tetrazolium assays rely on reduction of a dye to a coloured formazan, in cell work by metabolically active cells.)

A short description of data set [3]: Cytotoxicity against human MRC5 cells assessed as metabolic active cells at 30 uM after 72 hrs by XTT assay relative to control. Format: ADME, cell-based. Conditions: read-out: Activity. Put shortly: as §2
In data set [4] the test system is Mycolicibacterium smegmatis. Put plainly: Antimycobacterial activity against Mycobacterium smegmatis ATCC 19420 after 72 hrs by broth microtiter dilution method. Format: functional. Conditions: ATCC 19420, 72 h. An outline of the steps: as §1
Data set [5] in a line: Selectivity index, ratio of IC50 for human MRC5 cells to MIC for Mycobacterium smegmatis ATCC 19420. Format: functional.

Consider `NNC(=O)c1ccncc1` [ISONIAZID], for which the figures for the MIC (against Mycolicibacterium phlei; in data set [1]) were 4 µg/mL (≈ 29.2 µM) and 1 µg/mL (≈ 7.29 µM), respectively.

For the compound `CCCCCCCCC/C=C\CCCCc1cc(=O)c2ccccc2n1C`, the viability at 72 h, 100 µM in data set [2] is 0.8%. The viability at 72 h, 30 µM in data set [3] was 46.6%. 2.7 µM (≈ 0.992 µg/mL) was the least that counted as inhibitory in data set [4] (MIC).

`CCCCCCCCCCCCCCCc1cc(=O)c2ccccc2n1C`: in data set [2], the viability at 72 h, 100 µM worked out at 57.9%. Further, the viability at 72 h, 30 µM in data set [3] was 79.8%. Also, in data set [4], the MIC (commonly the least concentration at which growth counts as inhibited) stood at 347 µM (≈ 128 µg/mL).

For `CCCCCCCC/C=C\CCCc1cc(=O)c2ccccc2n1C`, in data set [2], the viability at 72 h, 100 µM worked out at 32%. Further, the viability at 72 h, 30 µM in data set [3] amounted to 76.3%. The same compound yielded an MIC in data set [4] of 5.9 µM (≈ 2 µg/mL).

With `CCCCC/C=C/c1cc(=O)c2ccccc2n1C`, in data set [2], the viability at 72 h, 100 µM stood at 77.2%. Moreover, the viability at 72 h, 30 µM in data set [3] is 86.2%. In addition, in data set [4], the MIC stood at 62.7 µM (≈ 16 µg/mL).

In the case of `CCCCC/C=C\CCCCCCc1cc(=O)c2ccccc2n1C` [EVOCARPINE], the viability at 72 h, 100 µM in data set [2] came to 87.6%. In addition, the values for the MIC (with Mycolicibacterium phlei; in data set [4]; in data set [1]) were 2 µg/mL (≈ 5.89 µM), 5.9 µM (≈ 2 µg/mL) and 2 µg/mL (≈ 5.89 µM), respectively. For the same compound, in data set [3], the viability at 72 h, 30 µM came to 94%.

As to `CCCCCCCCCCC/C=C/C=C/c1cc(=O)c2ccccc2n1C`, in data set [2], the viability at 72 h, 100 µM stood at 18.5%. In addition, the MIC was found to be 4 µg/mL (≈ 10.9 µM) in the data set on Mycolicibacterium phlei, 10.9 µM (≈ 3.98 µg/mL) in data set [4] and 2 µg/mL (≈ 5.47 µM) in data set [1]. Also, the viability at 72 h, 30 µM in data set [3] was determined as 50.7%.

As to `CCCCCCCCCC/C=C/C=C/c1cc(=O)c2ccccc2n1C`, the viability at 72 h, 100 µM in data set [2] was found to be 32.5%. Also, the viability at 72 h, 30 µM in data set [3] is 73.8%. Also, in data set [4], the MIC was determined as 182 µM (≈ 64.1 µg/mL).

For the compound `CCCCCCCCCC/C=C\CCCCCCCCc1cc(=O)c2ccccc2n1C`, the viability at 72 h, 100 µM in data set [2] came out at 91.5%. Also, the viability at 72 h, 30 µM in data set [3] is 98.9%. The same compound gave an MIC in data set [4] of 293 µM (≈ 128 µg/mL).

For the compound `CCCCC/C=C\C/C=C\CCCCCCCc1cc(=O)c2ccccc2n1C`, the viability at 72 h, 100 µM in data set [2] turned out to be 0.4%. Moreover, the MIC in the data set on Mycolicibacterium phlei was 8 µg/mL (≈ 20.3 µM); in data set [4], 5.1 µM (≈ 2.01 µg/mL); in data set [1], 4 µg/mL (≈ 10.2 µM). The viability at 72 h, 30 µM in data set [3] is 44.2%.

Turning to `CCCCCCCC/C=C\CCc1cc(=O)c2ccccc2n1C`, the viability at 72 h, 100 µM in data set [2] is 85.6%. Further, the Selectivity Index in data set [5] is over 20. Moreover, the viability at 72 h, 30 µM in data set [3] stood at 88.3%. This compound also showed an MIC in data set [4] of 6.2 µM (≈ 2.02 µg/mL).

Turning to `CCCCCCCCCCCCCCCCCc1cc(=O)c2ccccc2n1C`, the viability at 72 h, 100 µM in data set [2] was 95.2%. In data set [3], the viability at 72 h, 30 µM amounted to 100%. This compound also gave an MIC in data set [4] of over 322 µM.

Take `CCCC/C=C\CCCCc1cc(=O)c2ccccc2n1C`: in data set [2], the viability at 72 h, 100 µM turned out to be 83.5%. Also, the MIC against Mycolicibacterium phlei came out at 8 µg/mL (≈ 26.9 µM); in data set [4] it was 26.9 µM (≈ 8 µg/mL); in data set [1], 8 µg/mL (≈ 26.9 µM). The viability at 72 h, 30 µM in data set [3] was 96.8%.

`CCCCC/C=C\CCCCc1cc(=O)c2ccccc2n1C`: the viability at 72 h, 100 µM in data set [2] worked out at 88.5%. Moreover, the viability at 72 h, 30 µM in data set [3] is 94.9%. The lowest concentration to inhibit growth in data set [4] (MIC) was 12.9 µM (≈ 4.02 µg/mL).

On to `CCCCCCCCCC/C=C\CCc1cc(=O)c2ccccc2n1C`, for which the viability at 72 h, 100 µM in data set [2] came out at 4.9%. For the same compound, the MIC in the data set on Mycolicibacterium phlei worked out at 1 µg/mL (≈ 2.83 µM); in data set [4], 2.8 µM (≈ 0.99 µg/mL); in data set [1], 1 µg/mL (≈ 2.83 µM). Also, the viability at 72 h, 30 µM in data set [3] came to 55.1%.

In the case of `CCCCCC/C=C/c1cc(=O)c2ccccc2n1C`, in data set [2], the viability at 72 h, 100 µM came to 76.5%. In data set [3], the viability at 72 h, 30 µM was found to be 96.8%. Further, in data set [4], the MIC was determined as 14.9 µM (≈ 4.01 µg/mL).

As for `CC[C@@H](CO)NCCN[C@@H](CC)CO` [ETHAMBUTOL], the figures for the MIC (against Mycolicibacterium phlei; in data set [1]) were 4 µg/mL (≈ 19.6 µM) and 8 µg/mL (≈ 39.2 µM), respectively.

Turning to `CCCCCCCC/C=C\CCCCCCCCc1cc(=O)c2ccccc2n1C`, the viability at 72 h, 100 µM in data set [2] was 25.5%. Besides, the viability at 72 h, 30 µM in data set [3] turned out to be 84.4%. Moreover, the MIC in data set [4] was found to be 39.1 µM (≈ 16 µg/mL).

On to `CCCCCCCCC/C=C\CCCCCCCCc1cc(=O)c2ccccc2n1C`, for which the viability at 72 h, 100 µM in data set [2] is 19.9%. Besides, the viability at 72 h, 30 µM in data set [3] is 95.9%. For the same compound, the MIC in data set [4] was 151 µM (≈ 64.1 µg/mL).

For `CCCCCC/C=C\CCc1cc(=O)c2ccccc2n1C`, the viability at 72 h, 100 µM in data set [2] was found to be 47.9%. Also, the viability at 72 h, 30 µM in data set [3] amounted to 73.8%. In data set [4], this compound came in with an MIC of 53.9 µM (≈ 16 µg/mL).

With `CC/C=C\CCCCCCCCCc1cc(=O)c2ccccc2n1C`, the viability at 72 h, 100 µM in data set [2] came to 95.4%. In data set [5], the Selectivity Index was over 20. The viability at 72 h, 30 µM in data set [3] turned out to be 95.3%. The same compound had an MIC in data set [4] of 5.9 µM (≈ 2 µg/mL).

As to `CCCCCCCCC/C=C\CCc1cc(=O)c2ccccc2n1C`, the viability at 72 h, 100 µM in data set [2] came to 82.1%. Besides, the Selectivity Index in data set [5] was over 20. The viability at 72 h, 30 µM in data set [3] turned out to be 89.7%. Further, the lowest concentration to inhibit growth in data set [4] (MIC) was 5.9 µM (≈ 2 µg/mL).

For the compound `CCCCCC/C=C\CCCCc1cc(=O)c2ccccc2n1C`, in data set [2], the viability at 72 h, 100 µM is 81.2%. For the same compound, in data set [5], the Selectivity Index was over 20. For the same compound, the viability at 72 h, 30 µM in data set [3] is 94.7%. In data set [4], this compound came in with an MIC of 3.1 µM (≈ 1.01 µg/mL).

On to `CCCCCCCC/C=C\CCCCCCCc1cc(=O)c2ccccc2n1C`, for which the viability at 72 h, 100 µM in data set [2] is 0.4%. Also, in data set [3], the viability at 72 h, 30 µM was found to be 53.4%. Moreover, the lowest concentration to inhibit growth in data set [4] (MIC) was 20.3 µM (≈ 8.03 µg/mL).

`CCCCCCCCCCCCCc1cc(=O)c2ccccc2n1C`: the viability at 72 h, 100 µM in data set [2] was found to be 69.6%. Besides, in data set [3], the viability at 72 h, 30 µM amounted to 102%. The compound further came in with an MIC in data set [4] of 188 µM (≈ 64.1 µg/mL).
